Data taken from ChEMBL document CHEMBL1126990, “Design and synthesis of 18F-labeled neurotoxic analogs of MPTP” (J Med Chem, 1993).

What was measured:
Mus musculus [1] = species: Mus musculus; experiment: Biodistribution of [18F]-radiolabeled compound in the mouse heart after 30 minutes (average uptake in (%injected dose)/(% body weight); type: ADME, organism-based; conditions: in vivo, 0.5 h
Procedure, shortened: (§1)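 Adult male C57 Black mice (about 20 g), anesthetized with 1 mg sodium pentobarbital ip, given 0.1 mL (~0.05 mCi) tracer via tail vein. Killed by cervical dislocation at set times (5–90 min). Organs sampled, counted, weighed. Injected dose measured against weighed standards, minus residual tail activity. %id/g multiplied by body weight gives normalized uptake. Mean ± SD, N = 3 (N = 2 at 5 min).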

[2] = Ratio between Vmax and Km; type: ADME
Procedure, shortened: (§2)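 Rat liver MAO (crude P2 mitochondrial fraction from adult male Wistar rats, in pH 7.4 phosphate buffer) incubated with substrate at 30 μM to 5 mM; colorimetric detection of H2O2 formed. Blanks contained 0.1 mM pargyline. Vmax and Km from linear regression of Lineweaver-Burk plots; means ± SE of n separate experiments; ANOVA with post-hoc Scheffe test.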

Mus musculus [3] = species: Mus musculus; experiment: Biodistribution of [18F]-radiolabeled compound in the mouse kidney after 15 minutes (average uptake in (%injected dose)/(% body weight); type: ADME, organism-based; conditions: in vivo, 0.25 h; procedure, shortened: as §1
Mus musculus [4] = species: Mus musculus; experiment: Biodistribution of [18F]-radiolabeled compound in the mouse blood after 60 minutes (average uptake in (%injected dose)/(% body weight); type: ADME, organism-based; conditions: in vivo, 1 h; procedure, shortened: as §1
Mus musculus [5] = species: Mus musculus; experiment: Biodistribution of [18F]-radiolabeled compound in the mouse intestine after 30 min (average uptake in (%injected dose)/(% body weight); type: ADME, organism-based; conditions: in vivo, 0.5 h; procedure, shortened: as §1
Mus musculus [6] = species: Mus musculus; experiment: Biodistribution of [18F]-radiolabeled compound in the mouse muscle after 90 minutes (average uptake in (%injected dose)/(% body weight); type: ADME, organism-based, Muscle tissue; conditions: in vivo, 1.5 h; procedure, shortened: as §1
Mus musculus [7] = species: Mus musculus; experiment: Biodistribution of [18F]-radiolabeled compound in the mouse liver after 60 minutes (average uptake in (%injected dose)/(% body weight); type: ADME, organism-based; conditions: in vivo, 1 h; procedure, shortened: as §1
Mus musculus [8] = species: Mus musculus; experiment: Biodistribution of [18F]-radiolabeled compound in the mouse brain after 90 minutes (average uptake in (%injected dose)/(% body weight); type: ADME, organism-based; conditions: in vivo, 1.5 h; procedure, shortened: as §1
Mus musculus [9] = species: Mus musculus; experiment: Biodistribution of [18F]-radiolabeled compound in the mouse spleen after 60 minutes (average uptake in (%injected dose)/(% body weight); type: ADME, organism-based; conditions: in vivo, 1 h; procedure, shortened: as §1
Mus musculus [10] = species: Mus musculus; experiment: Biodistribution of [18F]-radiolabeled compound in the mouse kidney after 90 minutes (average uptake in (%injected dose)/(% body weight); type: ADME, organism-based; conditions: in vivo, 1.5 h; procedure, shortened: as §1
Mus musculus [11] = species: Mus musculus; experiment: Biodistribution of [18F]-radiolabeled compound in the mouse brain after 5 minutes (average uptake in (%injected dose)/(% body weight); type: ADME, organism-based; conditions: in vivo; procedure, shortened: as §1
Mus musculus [12] = species: Mus musculus; experiment: Biodistribution of [18F]-radiolabeled compound in the mouse brain after 60 minutes (average uptake in (%injected dose)/(% body weight); type: ADME, organism-based; conditions: in vivo, 1 h; procedure, shortened: as §1
Mus musculus [13] = species: Mus musculus; experiment: Biodistribution of [18F]-radiolabeled compoundP in the mouse spleen after 15 minutes (average uptake in (%injected dose)/(% body weight); type: ADME, organism-based; conditions: in vivo, 0.25 h; procedure, shortened: as §1
Mus musculus [14] = species: Mus musculus; experiment: Biodistribution of [18F]-radiolabeled compound in the mouse spleen after 90 minutes (average uptake in (%injected dose)/(% body weight); type: ADME, organism-based; conditions: in vivo, 1.5 h; procedure, shortened: as §1
Mus musculus [15] = species: Mus musculus; experiment: Biodistribution of [18F]-radiolabeled compound in the mouse liver after 5 minutes (average uptake in (%injected dose)/(% body weight); type: ADME, organism-based; conditions: in vivo; procedure, shortened: as §1
Mus musculus [16] = species: Mus musculus; experiment: Biodistribution of [18F]-radiolabeled compound in the mouse liver after 30 minutes (average uptake in (%injected dose)/(% body weight); type: ADME, organism-based; conditions: in vivo, 0.5 h; procedure, shortened: as §1
Mus musculus [17] = species: Mus musculus; experiment: Biodistribution of [18F]-radiolabeled compound in the mouse bone after 60 minutes (average uptake in (%injected dose)/(% body weight); type: ADME, organism-based, Bone element; conditions: in vivo, 1 h; procedure, shortened: as §1
Mus musculus [18] = species: Mus musculus; experiment: Biodistribution of [18F]-radiolabeled compound in the mouse intestine after 5 minutes (average uptake in (%injected dose)/(% body weight); type: ADME, organism-based; conditions: in vivo; procedure, shortened: as §1
Mus musculus [19] = species: Mus musculus; experiment: Biodistribution of [18F]-radiolabeled compound in the mouse heart after 15 minutes (average uptake in (%injected dose)/(% body weight); type: ADME, organism-based; conditions: in vivo, 0.25 h; procedure, shortened: as §1
Mus musculus [20] = species: Mus musculus; experiment: Biodistribution of [18F]-radiolabeled compound in the mouse blood after 5 minutes (average uptake in (%injected dose)/(% body weight); type: ADME, organism-based; conditions: in vivo; procedure, shortened: as §1
Mus musculus [21] = species: Mus musculus; experiment: Biodistribution of [18F]-radiolabeled compound in the mouse muscle after 30 minutes (average uptake in (%injected dose)/(% body weight); type: ADME, organism-based, Muscle tissue; conditions: in vivo, 0.5 h; procedure, shortened: as §1
[22] = separate experiments, n=4); type: ADME; procedure, shortened: as §2
Mus musculus [23] = species: Mus musculus; experiment: Biodistribution of [18F]-radiolabeled compound in the mouse lung after 90 minutes (average uptake in (%injected dose)/(% body weight); type: ADME, organism-based; conditions: in vivo, 1.5 h; procedure, shortened: as §1
Mus musculus [24] = species: Mus musculus; experiment: Biodistribution of [18F]-radiolabeled compound in the mouse heart after 90 minutes (average uptake in (%injected dose)/(% body weight); type: ADME, organism-based; conditions: in vivo, 1.5 h; procedure, shortened: as §1
Mus musculus [25] = species: Mus musculus; experiment: Biodistribution of [18F]-radiolabeled compound in the mouse heart after 5 minutes (average uptake in (%injected dose)/(% body weight); type: ADME, organism-based; conditions: in vivo; procedure, shortened: as §1
Mus musculus [26] = species: Mus musculus; experiment: Biodistribution of [18F]-radiolabeled compound in the mouse bone after 5 minutes (average uptake in (%injected dose)/(% body weight); type: ADME, organism-based, Bone element; conditions: in vivo; procedure, shortened: as §1

In the case of CN1CC=C(c2ccccc2CF)CC1, the Time (Mus musculus [1]) is reported as 2.03 min, the Ratio [2] is reported as 3.83 and the Time (Mus musculus [3]) is reported as 2.64 min. The Time (Mus musculus [4]) was 0.31 min, the Time (Mus musculus [5]) was 1.06 min and the Time (Mus musculus [6]) was 0.24 min. The Time (Mus musculus [7]) was 0.72 min, the Time (Mus musculus [8]) was 0.76 min and the Time (Mus musculus [9]) was 0.93 min. For the same molecule, the Time (Mus musculus [10]) was 0.72 min, the Time (Mus musculus [11]) was 1.48 min and the Time (Mus musculus [12]) was 0.65 min. It also gave a Time (Mus musculus [13]) of 1.33 min, a Time (Mus musculus [14]) of 0.95 min and a Time (Mus musculus [15]) of 2.3 min. It also gave a Time (Mus musculus [16]) of 1.36 min, a Time (Mus musculus [17]) of 2.22 min and a Time (Mus musculus [18]) of 1.36 min. For the same molecule, the Time (Mus musculus [19]) was 2.41 min, the Time (Mus musculus [20]) was 0.67 min and the Time (Mus musculus [21]) was 0.43 min. The Km [22] was 159 µM, the Time (Mus musculus [23]) was 1.46 min and the Time (Mus musculus [24]) was 1.84 min. It also gave a Time (Mus musculus [25]) of 2.54 min and a Time (Mus musculus [26]) of 0.87 min.
